Results on 15 compounds are retold here after ChEMBL document CHEMBL3085713, “Facile preparation of tetrahydro-5H-pyrido[1,2,3-de]-1,4-benzoxazines via reductive cyclization of 2-(8-quinolinyloxy)ethanones and their antioxidant activity” (Bioorg Med Chem Lett, 2013).

Experiment [1] can be described thus: Antioxidant activity assessed as ABTS free radical scavenging activity after 3 mins by spectrophotometry. It is filed as functional. Summed up:
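ABTS (2 mM stock in PBS, pH 7.4) reacted with 70 mM K2S2O8, left in dark at room temperature 15-16 h, then diluted with PBS to absorbance 0.70 ± 0.03 at 734 nm. Sample in DMSO (0.1 mL, range of concentrations) mixed with 1.9 mL radical solution; absorbance read at ambient temperature after 3 min, PBS blank. Scavenging % vs sample-free control; triplicate means; IC50 = concentration scavenging 50%.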

In experiment [2] the test system is Radical scavenging activity. Nature of the experiment: Antioxidant activity assessed as DPPH free radical scavenging activity after 30 mins by spectrophotometry. It is filed as functional. Put shortly: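 Sample in DMSO (0.1 mL, range of concentrations) added to 1.9 mL of 0.004% (w/v) DPPH radical in ethanol; incubated at 37 °C, absorbance read at 517 nm after 30 min. Scavenging % = (A control − A test)/A control × 100, control lacking sample. Triplicate, means used; IC50 taken as concentration scavenging 50% of radicals.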
A general note: DPPH is a stable violet radical that fades when it is reduced.

As to `c1ccc(C2COc3cccc4c3N2CCC4)cc1` (stereo not given), the IC50 was determined as 38.3 µM in experiment [1] and 78.8 µM in experiment [2].
The like results for `Cc1ccc(C2COc3cccc4c3N2CCC4)cc1` (stereo not given) were, in that order, 48.4 µM and 98.4 µM.
On to `c1cc2c3c(c1)OCC(c1cccc4ccccc14)N3CCC2` (stereo not given), for which the concentration for half-maximal inhibition (IC50) in experiment [1] turned out to be 52.4 µM; in experiment [2], 75.2 µM.
The like results for `c1cc2c3c(c1)OCC(c1ccc4ccccc4c1)N3CCC2` (stereo not given) were, in that order, 62.2 µM and 98.3 µM.
In the case of `CC1Oc2cccc3c2N(CCC3)C1c1ccccc1` (stereo not given), the IC50 in experiment [1] turned out to be 62.4 µM; in experiment [2], 95.4 µM.
In the same order, the values of `c1cc2c3c(c1)OCC(c1ccc4c(c1)OCO4)N3CCC2` (stereo not given) are 42.5 µM and 78.3 µM.
Regarding `COc1ccccc1C1COc2cccc3c2N1CCC3` (stereo not given), the 50% inhibitory concentration (IC50) amounted to 15.3 µM in experiment [1] and 45.4 µM in experiment [2].
For `COc1cccc(C2COc3cccc4c3N2CCC4)c1` (stereo not given), the IC50 in experiment [1] came out at 9.3 µM; in experiment [2], 44.6 µM.
For the compound `COc1ccc(C2COc3cccc4c3N2CCC4)cc1OC` (stereo not given), the results for the concentration for half-maximal inhibition (IC50) in experiment [1] and in experiment [2] were 28.4 µM and 75.5 µM, respectively.
The like results for `COc1ccc(C2COc3cccc4c3N2CCC4)cc1` (stereo not given) were, in that order, 26.7 µM and 64.5 µM.
In the same order, the values of `Nc1cccc(C2COc3cccc4c3N2CCC4)c1` (stereo not given) are 17.8 µM and 52.3 µM.
Consider `Nc1ccc(C2COc3cccc4c3N2CCC4)cc1` (stereo not given), for which the IC50 stood at 10 µM in experiment [1] and 45 µM in experiment [2].
As to `c1csc(C2COc3cccc4c3N2CCC4)c1` (stereo not given), the IC50 stood at 20.2 µM in experiment [1] and 56.3 µM in experiment [2].
As for `O=C1O[C@H]([C@@H](O)CO)C(O)=C1O` [ASCORBIC ACID], the IC50 stood at 18.3 µM in experiment [1] and 49.7 µM in experiment [2].
In the same order, the values of `Cc1cc(C(C)(C)C)c(O)c(C(C)(C)C)c1` [BUTYLATED HYDROXYTOLUENE] are 32.1 µM and 63.1 µM.

What is called IC50 is the concentration that inhibits the measured activity by half.
